Source: ChEMBL document CHEMBL1145462, “In vivo pharmacodynamic activity of the glycopeptide dalbavancin” (Antimicrob Agents Chemother, 2007)
≈ marks a conversion by molar mass, not a printed value.

Experiments:
Streptococcus pneumoniae [1] = assay: AUC/MIC ratio of Streptococcus pneumoniae 1293 infected neutropenic mouse thigh infection model at 1.68 mg/kg, ip administered every 72 hrs by 2-log killing experiment; assay type: functional; conditions: route intraperitoneal
Streptococcus pneumoniae [2] = assay: Bactericidal activity against penicillin-susceptible Streptococcus pneumoniae ATCC 10813 infected neutropenic Swiss ICR mouse thigh infection model assessed as drug level causing 1-log reduction of bacterial count at 1.26 mg/kg, ip dosed every 36 hrs; assay type: functional; conditions: route intraperitoneal
Streptococcus pneumoniae [3] = assay: AUC/MIC ratio of Streptococcus pneumoniae 1325 infected neutropenic mouse thigh infection model at 1.46 mg/kg, ip administered every 24 hrs by static effect experiment; assay type: functional; conditions: route intraperitoneal
Staphylococcus aureus [4] = assay: AUC/MBC ratio of methicillin-resistant Staphylococcus aureus infected neutropenic mouse thigh infection model at 62 mg/kg, ip administered every 72 hrs by 1-log killing experiment; assay type: functional; conditions: route intraperitoneal
Staphylococcus aureus [5] = assay: AUC/MIC ratio of methicillin-resistant Staphylococcus aureus infected neutropenic mouse thigh infection model at 85 mg/kg, ip administered every 72 hrs by 2-log killing experiment; assay type: functional; conditions: route intraperitoneal
Streptococcus pneumoniae [6] = assay: Antibacterial activity against Streptococcus pneumoniae 1293 by microdilution method; assay type: functional
Method in brief: (§1)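 MIC and MBC were determined by CLSI broth microdilution, in duplicate on at least two occasions. Staphylococci were grown in Mueller-Hinton broth and agar; pneumococci were plated on sheep blood agar.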

Streptococcus pneumoniae [7] = assay: AUC/MIC ratio of Streptococcus pneumoniae 1325 infected neutropenic mouse thigh infection model at 0.99 mg/kg, ip administered every 72 hrs by 1-log killing experiment; assay type: functional; conditions: route intraperitoneal
Streptococcus pneumoniae [8] = assay: Antibacterial activity against Streptococcus pneumoniae 1199 by microdilution method; assay type: functional; method in brief: as §1
Streptococcus pneumoniae [9] = assay: AUC/MIC ratio of Streptococcus pneumoniae 1329 infected neutropenic mouse thigh infection model at 1.45 mg/kg, ip administered every 24 hrs by 2-log killing experiment; assay type: functional; conditions: route intraperitoneal
[10] = AUC in bacterial pathogen-infected neutropenic Swiss ICR mouse thigh infection model at 40 mg/kg, ip; assay type: ADME, organism-based; design: dose 40 mg/kg, route intraperitoneal; conditions: in vivo
Method in brief: (§2)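 Thigh-infected neutropenic mice received single intraperitoneal doses (2.5, 5, 10, 20, 40, 80 mg/kg; 0.2 ml/dose). Blood was drawn by retroorbital aspiration from groups of three mice at 0.5, 1, 2, 4, 6, 24, 48, 72 and 96 h. Plasma levels were measured by microbiologic assay with Bacillus subtilis (detection limit 0.10 mg/liter). Noncompartmental analysis was used: half-life by linear least-squares regression, AUC by trapezoidal rule.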

[11] = AUC in bacterial pathogen-infected neutropenic Swiss ICR mouse thigh infection model at 5 mg/kg, ip; assay type: ADME, organism-based; design: dose 5 mg/kg, route intraperitoneal; conditions: in vivo; method in brief: as §2
Staphylococcus aureus [12] = assay: AUC/MIC ratio of Staphylococcus aureus 31005 infected neutropenic mouse thigh infection model at 49.3 mg/kg, ip administered every 24 hrs by static effect experiment; assay type: functional; conditions: route intraperitoneal
Streptococcus pneumoniae [13] = assay: AUC/MIC ratio of Streptococcus pneumoniae ATCC 10813 infected neutropenic mouse thigh infection model at 0.77 mg/kg, ip administered every 72 hrs by 1-log killing experiment; assay type: functional; conditions: route intraperitoneal
Streptococcus pneumoniae [14] = assay: AUC/MIC ratio of Streptococcus pneumoniae 1325 infected neutropenic mouse thigh infection model at 1.16 mg/kg, ip administered every 72 hrs by 2-log killing experiment; assay type: functional; conditions: route intraperitoneal
Staphylococcus aureus [15] = assay: AUC/MIC ratio of Staphylococcus aureus 307109 infected neutropenic mouse thigh infection model at 37 mg/kg, ip administered every 72 hrs by 2-log killing experiment; assay type: functional; conditions: route intraperitoneal
Streptococcus pneumoniae [16] = assay: AUC/MIC ratio of Streptococcus pneumoniae 1293 infected neutropenic mouse thigh infection model at 1.28 mg/kg, ip administered every 72 hrs by 1-log killing experiment; assay type: functional; conditions: route intraperitoneal
Staphylococcus aureus [17] = assay: AUC/MIC ratio of Staphylococcus aureus 31005 infected neutropenic mouse thigh infection model at 67.7 mg/kg, ip administered every 72 hrs by static effect experiment; assay type: functional; conditions: route intraperitoneal
Serum = assay: Protein binding in Staphylococcus aureus infected neutropenic mouse serum; assay type: ADME, organism-based; conditions: in vivo
Method in brief: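 MICs for S. aureus ATCC 25923 and an MRSA strain were compared in broth, heat-treated (100°C, 30 min) 95% mouse serum and 95% serum ultrafiltrate, using arithmetic dilutions of 0.02 mg/liter per tube. Bound fraction = (MIC in serum − MIC in ultrafiltrate)/MIC in serum.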

Staphylococcus aureus [18] = assay: AUC/MBC ratio of Staphylococcus aureus 307109 infected neutropenic mouse thigh infection model at 34 mg/kg, ip administered every 72 hrs by 1-log killing experiment; assay type: functional; conditions: route intraperitoneal
Staphylococcus aureus [19] = assay: AUC/MIC ratio of Staphylococcus aureus ATCC 25923 infected neutropenic mouse thigh infection model at 160 mg/kg, ip administered every 72 hrs by static effect experiment; assay type: functional; conditions: route intraperitoneal
Streptococcus pneumoniae [20] = assay: AUC/MIC ratio of Streptococcus pneumoniae 1329 infected neutropenic mouse thigh infection model at 0.90 mg/kg, ip administered every 24 hrs by static effect experiment; assay type: functional; conditions: dose 0.9 mg/kg; route intraperitoneal
Streptococcus pneumoniae [21] = assay: Bactericidal activity in ip dosed penicillin-susceptible Streptococcus pneumoniae ATCC 10813 infected neutropenic mouse thigh infection model assessed as reduction of colony count after 48 hrs by time kill study; assay type: functional, Thigh muscle
Method in brief: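 Neutropenic mice with thigh infection treated 2 h post-inoculation with single ip doses of 0.625, 1.25, 2.5, 5 or 10 mg/kg. Two mice per time point, sampled 0.5–96 h, with untreated controls. Thighs processed for CFU, reported as mean ± standard deviation log10 CFU/thigh.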

[22] = Cmax in bacterial pathogen-infected neutropenic Swiss ICR mouse thigh infection model at 10 mg/kg, ip; assay type: ADME, organism-based; design: dose 10 mg/kg, route intraperitoneal; conditions: in vivo; method in brief: as §2
Staphylococcus aureus [23] = assay: AUC/MBC ratio of Staphylococcus aureus Smith infected neutropenic mouse thigh infection model at 95 mg/kg, ip administered every 72 hrs by 1-log killing experiment; assay type: functional; conditions: route intraperitoneal
Streptococcus pneumoniae [24] = assay: AUC/MIC ratio of Streptococcus pneumoniae 1293 infected neutropenic mouse thigh infection model at 1.01 mg/kg, ip administered every 72 hrs by static effect experiment; assay type: functional; conditions: route intraperitoneal
Staphylococcus aureus [25] = assay: AUC/MIC ratio of Staphylococcus aureus 33591 infected neutropenic mouse thigh infection model at 22.3 mg/kg, ip administered every 24 hrs by static effect experiment; assay type: functional; conditions: route intraperitoneal
Staphylococcus aureus [26] = assay: AUC/MBC ratio of methicillin-resistant Staphylococcus aureus infected neutropenic mouse thigh infection model at 85 mg/kg, ip administered every 72 hrs by 2-log killing experiment; assay type: functional; conditions: route intraperitoneal
Streptococcus pneumoniae [27] = assay: AUC/MIC ratio of Streptococcus pneumoniae ATCC 10813 infected neutropenic mouse thigh infection model at 1.54 mg/kg, ip administered every 24 hrs by 1-log killing experiment; assay type: functional; conditions: route intraperitoneal
Streptococcus pneumoniae [28] = assay: AUC/MIC ratio of Streptococcus pneumoniae 1199 infected neutropenic mouse thigh infection model at 0.57 mg/kg, ip administered every 24 hrs by 2-log killing experiment; assay type: functional; conditions: route intraperitoneal
Staphylococcus aureus [29] = assay: AUC/MBC ratio of Staphylococcus aureus 31005 infected neutropenic mouse thigh infection model at 127 mg/kg, ip administered every 72 hrs by 2-log killing experiment; assay type: functional; conditions: route intraperitoneal
Staphylococcus aureus [30] = assay: AUC/MBC ratio of Staphylococcus aureus 33591 infected neutropenic mouse thigh infection model at 74 mg/kg, ip administered every 72 hrs by static effect experiment; assay type: functional; conditions: route intraperitoneal
Staphylococcus aureus [31] = assay: AUC/MIC ratio of Staphylococcus aureus Smith infected neutropenic mouse thigh infection model at 59 mg/kg, ip administered every 72 hrs by static effect experiment; assay type: functional; conditions: route intraperitoneal
Staphylococcus aureus [32] = assay: AUC/MIC ratio of Staphylococcus aureus 31005 infected neutropenic mouse thigh infection model at 94.6 mg/kg, ip administered every 72 hrs by 1-log killing experiment; assay type: functional; conditions: route intraperitoneal

CN[C@H]1C(=O)N[C@@H]2Cc3ccc(cc3)Oc3cc4cc(c3O[C@@H]3O[C@H](C(=O)O)[C@@H](O)[C@H](O)[C@H]3NC(=O)CCCCCCCCC(C)C)Oc3ccc(cc3Cl)[C@@H](O)[C@@H]3NC(=O)[C@H](NC(=O)[C@@H]4NC(=O)[C@@H](NC2=O)c2cc(cc(O)c2Cl)Oc2cc1ccc2O)c1ccc(O)c(c1)-c1c(O[C@H]2O[C@H](CO)[C@@H](O)[C@H](O)[C@@H]2O)cc(O)cc1[C@@H](C(=O)NCCCN(C)C)NC3=O [DALBAVANCIN]
RatioAUC/MIC (Streptococcus pneumoniae [1]): 23.8
Activity (Streptococcus pneumoniae [2]): 1.53
RatioAUC/MIC (Streptococcus pneumoniae [3]): 29
Ratio (Staphylococcus aureus [4]): 48.8
RatioAUC/MIC (Staphylococcus aureus [5]): 292
MBC (Streptococcus pneumoniae [6]): 4 ng/mL (≈ 2.2 nM)
MIC (Streptococcus pneumoniae [6]): 4 ng/mL (≈ 2.2 nM)
RatioAUC/MIC (Streptococcus pneumoniae [7]): 8.8
MBC (Streptococcus pneumoniae [8]): 4 ng/mL (≈ 2.2 nM)
MIC (Streptococcus pneumoniae [8]): 4 ng/mL (≈ 2.2 nM)
RatioAUC/MIC (Streptococcus pneumoniae [9]): 26.7
AUC [10]: 5360 µg·h/mL
AUC [11]: 285 µg·h/mL
RatioAUC/MIC (Staphylococcus aureus [12]): 483
RatioAUC/MIC (Streptococcus pneumoniae [13]): 1.6
RatioAUC/MIC (Streptococcus pneumoniae [14]): 17.6
RatioAUC/MIC (Staphylococcus aureus [15]): 121
RatioAUC/MIC (Streptococcus pneumoniae [16]): 18
RatioAUC/MIC (Staphylococcus aureus [17]): 223
Activity (Serum): 98.4%
Ratio (Staphylococcus aureus [18]): 12.9
RatioAUC/MIC (Staphylococcus aureus [19]): 274
RatioAUC/MIC (Streptococcus pneumoniae [20]): 18
Activity (Streptococcus pneumoniae [21]): 4
Cmax [22]: 34800 ng/mL
Ratio (Staphylococcus aureus [23]): 78
RatioAUC/MIC (Streptococcus pneumoniae [24]): 14.1
RatioAUC/MIC (Staphylococcus aureus [25]): 96.2
Ratio (Staphylococcus aureus [26]): 70
RatioAUC/MIC (Streptococcus pneumoniae [27]): 8.7
RatioAUC/MIC (Streptococcus pneumoniae [28]): 22.7
Ratio (Staphylococcus aureus [29]): 217
Ratio (Staphylococcus aureus [30]): 59
RatioAUC/MIC (Staphylococcus aureus [31]): 96
RatioAUC/MIC (Staphylococcus aureus [32]): 325
